Reference: ChEMBL document CHEMBL4024721, “C-2 (E)-4-(Styryl)aniline substituted diphenylpyrimidine derivatives (Sty-DPPYs) as specific kinase inhibitors targeting clinical resistance related EGFRT790M mutant” (Bioorg Med Chem, 2017)

What was measured:
[1] = test system: Epidermal growth factor receptor (Homo sapiens), P00533 [L858R,T790M]; assay: Potency index, ratio of gefitinib IC50 to test compound IC50 for recombinant human EGFR T790M/L858R double mutant (695 to end residues)
NCI-H1975 [2] = assay: Induction of apoptosis in human NCI-H1975 cells harboring EGFR T790M/L858R double mutant assessed as necrotic cells at 8 uM after 72 hrs by annexin V/FITC staining-based flow cytometric method relative to control; assay type: functional
Outline: (§1)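 H1975 cells (ATCC), grown as monolayers at 37 °C in humidified 5% CO2, were incubated with compound at the indicated concentrations for 72 h. They were then stained with annexin V/FITC and analysed by flow cytometry. The data shown come from one representative experiment.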

NCI-H1975 [3] = assay: Induction of apoptosis in human NCI-H1975 cells harboring EGFR T790M/L858R double mutant assessed as late apoptotic cells at 8 uM after 72 hrs by annexin V/FITC staining-based flow cytometric method relative to control; assay type: functional; outline: as §1
A-431 = assay: Antiproliferative activity against human A431 cells harboring wild type EGFR assessed as decrease in cell viability after 72 hrs by MTT assay; assay type: ADME, cell-based; conditions: A-431, 72 h
NCI-H1975 [4] = assay: Induction of apoptosis in human NCI-H1975 cells harboring EGFR T790M/L858R double mutant assessed as viable cells at 1 uM after 72 hrs by annexin V/FITC staining-based flow cytometric method relative to control; assay type: functional; conditions: NCI-H1975, 72 h, read-out: Activity; outline: as §1
A549 = assay: Antiproliferative activity against human A549 cells harboring EGFR K-ras mutant assessed as decrease in cell viability after 72 hrs by MTT assay; assay type: functional, cell-based; conditions: A549, 72 h
NCI-H1975 [5] = assay: Induction of apoptosis in human NCI-H1975 cells harboring EGFR T790M/L858R double mutant assessed as viable cells at 8 uM after 72 hrs by annexin V/FITC staining-based flow cytometric method relative to control; assay type: functional; conditions: NCI-H1975, 72 h, read-out: Activity; outline: as §1
NCI-H1975 [6] = assay: Induction of apoptosis in human NCI-H1975 cells harboring EGFR T790M/L858R double mutant after 72 hrs by annexin V/FITC staining-based flow cytometric method; assay type: functional, cell-based; outline: as §1
NCI-H1975 [7] = assay: Induction of apoptosis in human NCI-H1975 cells harboring EGFR T790M/L858R double mutant assessed as late apoptotic cells at 1 uM after 72 hrs by annexin V/FITC staining-based flow cytometric method relative to control; assay type: functional; outline: as §1
NCI-H1975 [8] = assay: Induction of apoptosis in human NCI-H1975 cells harboring EGFR T790M/L858R double mutant assessed as necrotic cells at 1 uM after 72 hrs by annexin V/FITC staining-based flow cytometric method relative to control; assay type: functional; outline: as §1
HCC827 = assay: Antiproliferative activity against human HCC827 cells harboring EGFR del E746 to A750 mutant assessed as decrease in cell viability after 72 hrs by MTT assay; assay type: functional, cell-based; conditions: HCC827, 72 h
NCI-H1975 [9] = assay: Induction of apoptosis in human NCI-H1975 cells harboring EGFR T790M/L858R double mutant assessed as early apoptotic cells at 4 uM after 72 hrs by annexin V/FITC staining-based flow cytometric method relative to control; assay type: functional; outline: as §1
[10] = target: Epidermal growth factor receptor (Homo sapiens, UniProt P00533, L858R/T790M)
[11] = target: Epidermal growth factor receptor (Homo sapiens, UniProt P00533); assay type: ADME
[12] = Antiproliferative activity against NHBE cells assessed as decrease in cell viability after 72 hrs by MTT assay; assay type: ADME, cell-based; conditions: Homo sapiens
NCI-H1975 [13] = assay: Induction of apoptosis in human NCI-H1975 cells harboring EGFR T790M/L858R double mutant assessed as viable cells at 4 uM after 72 hrs by annexin V/FITC staining-based flow cytometric method relative to control; assay type: functional; conditions: NCI-H1975, 72 h, read-out: Activity; outline: as §1
NCI-H1975 [14] = assay: Induction of apoptosis in human NCI-H1975 cells harboring EGFR T790M/L858R double mutant assessed as early apoptotic cells at 1 uM after 72 hrs by annexin V/FITC staining-based flow cytometric method relative to control; assay type: functional; outline: as §1
NCI-H1975 [15] = assay: Antiproliferative activity against human NCI-H1975 cells harboring EGFR T790M/L858R double mutant assessed as decrease in cell viability after 72 hrs by MTT assay; assay type: functional, cell-based; conditions: NCI-H1975, 72 h
NCI-H1975 [16] = assay: Induction of apoptosis in human NCI-H1975 cells harboring EGFR T790M/L858R double mutant assessed as early apoptotic cells at 8 uM after 72 hrs by annexin V/FITC staining-based flow cytometric method relative to control; assay type: functional; outline: as §1
NCI-H1975 [17] = assay: Induction of apoptosis in human NCI-H1975 cells harboring EGFR T790M/L858R double mutant assessed as late apoptotic cells at 4 uM after 72 hrs by annexin V/FITC staining-based flow cytometric method relative to control; assay type: functional; outline: as §1
NCI-H1975 [18] = assay: Induction of apoptosis in human NCI-H1975 cells harboring EGFR T790M/L858R double mutant assessed as necrotic cells at 4 uM after 72 hrs by annexin V/FITC staining-based flow cytometric method relative to control; assay type: functional; outline: as §1

Row | Ratio IC50 [1] | IC50 (A-431) [µM] | IC50 (A549) [µM] | IC50 (HCC827) [µM] | IC50 [10] [µM] | IC50 [11] [µM] | IC50 (NCI-H1975 [15]) [µM] | SMILES | IC50 [12] [µM] | other results
1 | 45 to 177 | 10.6 | 12.8 | 2.07 | 0.011 | 0.539 | 2.91 | C=CC(=O)Nc1cccc(Nc2nc(Nc3ccc(/C=C/c4cc(C)cc(C)c4)cc3)ncc2F)c1 | 22.5 | Activity (NCI-H1975 [2]): 13.2%; Activity (NCI-H1975 [3]): 76.1%; viability at 1 µM (NCI-H1975 [4]): 55.9%; viability at 8 µM (NCI-H1975 [5]): 7%; Activity (NCI-H1975 [6]): Dose-dependent effect; Activity (NCI-H1975 [7]): 22.7%; Activity (NCI-H1975 [8]): 3.7%; Activity (NCI-H1975 [9]): 27.1%; viability at 4 µM (NCI-H1975 [13]): 45.7%; Activity (NCI-H1975 [14]): 17.7%; Activity (NCI-H1975 [16]): 3.7%; Activity (NCI-H1975 [17]): 25.8%; Activity (NCI-H1975 [18]): 1.4%
2 | 45 to 177 | 5.56 | 5.59 | 4 | 0.0265 | 0.607 | 2.32 | C=CC(=O)Nc1cccc(Nc2nc(Nc3ccc(/C=C/c4cc(C)cc(C)c4)cc3)ncc2Cl)c1 | 17 | 
3 | 45 to 177 | 4.71 | 10.8 | 11.7 | 0.0224 | 0.087 | 13.7 | C=CC(=O)Nc1cccc(Oc2nc(Nc3ccc(/C=C/c4cc(C)cc(C)c4)cc3)ncc2Cl)c1 | 6.07 | 
4 | 45 to 177 | 3.16 | 4.94 | 9.71 | 0.0068 | 0.996 | 4.39 | C=CC(=O)Nc1cccc(Nc2nc(Nc3ccc(/C=C/c4ccc(C)cc4C)cc3)ncc2Cl)c1 | 15.8 | 
5 | 45 to 177 | 1.29 | 7.01 | 10.8 | 0.0142 | 0.388 | 6.98 | C=CC(=O)Nc1cccc(Nc2nc(Nc3ccc(/C=C/c4cc(Cl)cc(Cl)c4)cc3)ncc2F)c1 | 5.42 | 
6 | 45 to 177 | 6.56 | 15.8 | 9.16 | 0.0113 | 1.04 | 6.98 | C=CC(=O)Nc1cccc(Nc2nc(Nc3ccc(/C=C/c4cc(Cl)cc(Cl)c4)cc3)ncc2Cl)c1 | 35.2 | 
7 | 45 to 177 | 1.78 | 6.84 | 3.32 | 0.0157 | 0.216 | 3.76 | C=CC(=O)Nc1cccc(Nc2nc(Nc3ccc(/C=C/c4cc(OC)cc(OC)c4)cc3)ncc2Cl)c1 | 9.18 | 
8 |  | 1.79 | 3.24 | 0.031 |  |  | 0.137 | C=CC(=O)Nc1cccc(Nc2nc(Nc3ccc(N4CCN(C(C)=O)CC4)cc3OC)ncc2C(F)(F)F)c1 [ROCILETINIB] | 23.8 | 
9 | 45 to 177 | 3.11 | 1.32 | > 20 | 0.0081 | 0.387 | 7.16 | C=CC(=O)Nc1cccc(Nc2nc(Nc3ccc(/C=C/c4ccc(C)cc4C)cc3)ncc2F)c1 | 10.4 | 
